This is an account of results in ChEMBL document CHEMBL1138305, “Novel substituted (Z)-2-(N-benzylindol-3-ylmethylene)quinuclidin-3-one and (Z)-(+/-)-2-(N-benzylindol-3-ylmethylene)quinuclidin-3-ol derivatives as potent thermal sensitizing agents” (2007).

Structures are written as SMILES. Where only a bound is given, the exact number is not on record here.

Experiment [1] relates to HT-29. The experiment in a line: Growth inhibition of HT29 cells assessed as relative survival at 50 uM after 2 hrs relative to control. It counts as functional, Homo sapiens. The method in brief: (§1)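 HT-29 colon carcinoma cells were exposed to drug for 2 h at 41°C, with DMSO as vehicle. Drug was then washed off and cells grown 14 days in fresh medium. Colonies of more than 50 cells were stained with crystal violet and counted. Survival was corrected for plating efficiency (vehicle, 2 h, 37°C) and for 2 h drug exposure at 37°C; vehicle at 41°C was set to 1.0. Student's t test.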

The subject of experiment [2] is HT-29. The experiment in a line: Cell survival of human HT29 cells at 150 uM after 2 hrs. It counts as functional. Particulars: HT-29, 2 h, read-out: Survival.
For experiment [3], the system named is HT-29. Kind of experiment: Growth inhibition of HT29 cells assessed as relative survival at 150 uM after 2 hrs relative to control. It counts as functional, Homo sapiens. The method in brief: as §1
In experiment [4] the test system is HT-29. The experiment in a line: Growth inhibition of HT29 cells at 50 uM after 2 hrs. It counts as functional. Conditions: Homo sapiens, HT-29, 2 h. The method in brief:
as §1

Regarding `OC1/C(=C/c2cn(Cc3ccc(F)cc3)c3ccccc23)N2CCC1CC2` (configuration not stated), the Survival in the experiment with HT-29 [1] was 0.7. The viability at 150 µM in the experiment with HT-29 [2] is less than 70%.

On to `O=C1/C(=C/c2cn(Cc3ccccc3)c3ccc(Br)cc23)N2CCC1CC2`, for which the viability at 150 µM in the experiment with HT-29 [2] is more than 70%. Moreover, the Survival in the experiment on HT-29 [3] was 1.

For `Cc1ccc2c(c1)c(/C=C1/C(=O)C3CCN1CC3)cn2Cc1ccccc1`, the viability at 150 µM in the experiment with HT-29 [2] is more than 70%. Moreover, in the experiment with HT-29 [3], the Survival was 0.98.

In the case of `O=C1/C(=C/c2cn(Cc3ccc(F)cc3)c3ccc(Br)cc23)N2CCC1CC2`, in the experiment on HT-29 [2], the viability at 150 µM is more than 70%. Moreover, the Survival in the experiment on HT-29 [3] is given as 0.81.

Consider `Cc1ccc(Cn2cc(/C=C3/C(O)C4CCN3CC4)c3cc(Br)ccc32)cc1` (configuration not stated), for which, in the experiment with HT-29 [2], the viability at 150 µM is more than 70%. For the same compound, in the experiment on HT-29 [3], the Survival was 0.78.

In the case of `Cc1ccc(Cn2cc(/C=C3/C(=O)C4CCN3CC4)c3cc(Br)ccc32)cc1`, the viability at 150 µM with HT-29 [2] is more than 70%. For the same compound, in the experiment with HT-29 [3], the Survival came to 1.

`Cc1ccc(Cn2cc(/C=C3/C(O)C4CCN3CC4)c3cc(C)ccc32)cc1` (configuration not stated): the Survival in the experiment with HT-29 [1] worked out at 0.59. The viability at 150 µM in the experiment with HT-29 [2] is less than 70%.

`OC1/C(=C/c2cn(Cc3ccccc3)c3ccccc23)N2CCC1CC2` (racemic): the Survival in the experiment with HT-29 [1] amounted to 1; in the experiment on HT-29 [3], 0.06. The compound also had an inhibition at 50 µM in the experiment with HT-29 [4] of 93%.

Turning to `O=C1/C(=C/c2cn(Cc3ccc(Cl)cc3)c3ccccc23)N2CCC1CC2`, the viability at 150 µM in the experiment with HT-29 [2] is more than 70%. Moreover, the Survival with HT-29 [3] is given as 0.56.

For `Cc1ccc(Cn2cc(/C=C3/C(O)C4CCN3CC4)c3ccccc32)cc1` (configuration not stated), the Survival in the experiment with HT-29 [1] was 0.59. Also, the viability at 150 µM with HT-29 [2] is less than 70%.

For the compound `OC1/C(=C/c2cn(Cc3ccccc3Br)c3ccc(Br)cc23)N2CCC1CC2` (configuration not stated), the viability at 150 µM in the experiment with HT-29 [2] is more than 70%. Besides, in the experiment on HT-29 [3], the Survival is listed as 0.58.

Consider `O=C1/C(=C/c2cn(Cc3ccccc3)c3ccccc23)N2CCC1CC2`, for which the Survival in the experiment with HT-29 [3] is 0.5.

Consider `Cc1ccc(Cn2cc(/C=C3/C(=O)C4CCN3CC4)c3ccccc32)cc1`, for which the viability at 150 µM in the experiment on HT-29 [2] was more than 70%. For the same compound, the Survival in the experiment on HT-29 [3] is listed as 1.

`Cc1ccc2c(c1)c(/C=C1/C(O)C3CCN1CC3)cn2Cc1ccccc1` (configuration not stated): the viability at 150 µM with HT-29 [2] was more than 70%. In addition, the Survival in the experiment on HT-29 [3] was determined as 1.

`COc1ccc(Cn2cc(/C=C3/C(O)C4CCN3CC4)c3cc(Br)ccc32)cc1` (configuration not stated): in the experiment with HT-29 [2], the viability at 150 µM was more than 70%. For the same compound, the Survival with HT-29 [3] was found to be 0.61.

As for `O=C1/C(=C/c2cn(Cc3ccccc3Br)c3ccc(Br)cc23)N2CCC1CC2`, the viability at 150 µM with HT-29 [2] was more than 70%. Besides, in the experiment with HT-29 [3], the Survival is reported as 0.96.

With `OC1/C(=C/c2cn(Cc3ccc(Cl)cc3)c3ccc(Br)cc23)N2CCC1CC2` (configuration not stated), the viability at 150 µM with HT-29 [2] was more than 70%. Besides, the Survival in the experiment with HT-29 [3] was 0.9.

Turning to `COc1ccc2c(c1)c(/C=C1/C(=O)C3CCN1CC3)cn2Cc1ccccc1`, in the experiment with HT-29 [2], the viability at 150 µM was more than 70%. For the same compound, the Survival in the experiment with HT-29 [3] was determined as 0.75.

As to `OC1/C(=C/c2cn(Cc3ccc(Cl)cc3)c3ccccc23)N2CCC1CC2` (configuration not stated), the Survival in the experiment with HT-29 [1] is 0.07. The viability at 150 µM with HT-29 [2] is less than 70%.

As for `O=C1/C(=C/c2cn(Cc3ccc(F)cc3)c3ccccc23)N2CCC1CC2`, in the experiment on HT-29 [2], the viability at 150 µM is more than 70%. Moreover, the Survival in the experiment on HT-29 [3] stood at 0.71.

Take `OC1/C(=C/c2cn(Cc3ccccc3)c3ccc(Br)cc23)N2CCC1CC2` (configuration not stated): the viability at 150 µM in the experiment with HT-29 [2] is more than 70%. In the experiment with HT-29 [3], the Survival was determined as 0.59.

`Cc1ccc(Cn2cc(/C=C3/C(=O)C4CCN3CC4)c3cc(C)ccc32)cc1`: the viability at 150 µM in the experiment with HT-29 [2] is more than 70%. Moreover, in the experiment on HT-29 [3], the Survival worked out at 1.

`COc1ccc(Cn2cc(/C=C3/C(=O)C4CCN3CC4)c3cc(Br)ccc32)cc1`: the viability at 150 µM with HT-29 [2] was more than 70%. The Survival in the experiment with HT-29 [3] was found to be 0.86.

With `OC1/C(=C/c2cn(Cc3ccc(F)cc3)c3ccc(Br)cc23)N2CCC1CC2` (configuration not stated), in the experiment with HT-29 [2], the viability at 150 µM is more than 70%. For the same compound, in the experiment with HT-29 [3], the Survival is given as 0.52.

As for `COc1ccc2c(c1)c(/C=C1/C(O)C3CCN1CC3)cn2Cc1ccccc1` (configuration not stated), in the experiment on HT-29 [1], the Survival was 0.76. Besides, the viability at 150 µM with HT-29 [2] was less than 70%.

Turning to `O=C1/C(=C/c2cn(Cc3ccc(Cl)cc3)c3ccc(Br)cc23)N2CCC1CC2`, in the experiment with HT-29 [2], the viability at 150 µM was more than 70%. In the experiment with HT-29 [3], the Survival is on record as 1.

One may read the inhibition as the relative decrease from the control value, in per cent.
